# PvdQ acylase: P. aeruginosa PvdQ acylase inhibition; purified PvdQ acylase, fluorescence plate reader; inhibition, % at 10 µM; AID 488965; actives 0.063% (n = 340,000); in the data active means inhibition above about 30%, passing the limit was not always enough;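 further: 0% = vehicle neutral wells and 100% = reference inhibitor wells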
# SR-BI HDL uptake: inhibitors of mouse SR-BI mediated HDL lipid uptake; Q61009; ldlA[mSR-BI] CHO cells, DiI-HDL uptake fluorescence, 3 h; inhibition, % at 12.5 µM; actives 0.96% (n = 320,000); AID 488896;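 active means mean replicate inhibition of at least 70% and a set share of replicates each scoring 70 or more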;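 further: 0% = median of neutral control wells and 100% = median of positive control wells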
# rRNA inh HTS: inhibits bacterial ribosomal RNA function over humanized ribosomes. GFP signal change (wild-type ribosome), % (concentration not given with the values). actives 1.6% (n = 350,000). E. coli WT GFP vs humanized-ribosome RFP mutants, fluorescence, 24 h; stronger effect = lower value; DMSO median 0, no signal -100. AID 720706;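 active means significant combined selectivity score with lowered wild-type GFP, culture density cut under 30%, mutant RFP and density less affected; inactive means any of these conditions unmet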
# XiGFP reactiv: activators of X-chromosome reactivation in mouse fibroblasts; XiGFP mouse fibroblasts, % GFP-positive cells imaging, 3 d; cells co-treated with 5-aza-dC sensitizer; scaled so ellipticine positive control = 100%; activation, % at 7.58 µM; actives 0.055% (n = 360,000); AID 743238;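 active means mean normalized replicate activation at least 10% and every replicate at or above 10%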;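 further: 0% = median of on-plate neutral control wells and 100% = ellipticine 6 µM median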
#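 material = 68-5-11 XiGFP fibroblast line | medium = DMEM plus 5-aza-dC sensitizer | schedule = 3 days compound exposure | benchmarks = positive control ellipticine, 6 µM final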
# dFosB act-1: mouse delta FosB homodimer activation | P13346 | purified delta FosB, TAMRA-CDK5 oligo fluorescence polarization; percent of positive-control signal above neutral wells | activation, % at 25 µM | actives 0.99% (n = 340,000);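 active means mean activation above about 17%, with every replicate also reaching it, limit read from the data, passing the limit was not always enough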
# Target sequence (P13346 whole entry, looked up): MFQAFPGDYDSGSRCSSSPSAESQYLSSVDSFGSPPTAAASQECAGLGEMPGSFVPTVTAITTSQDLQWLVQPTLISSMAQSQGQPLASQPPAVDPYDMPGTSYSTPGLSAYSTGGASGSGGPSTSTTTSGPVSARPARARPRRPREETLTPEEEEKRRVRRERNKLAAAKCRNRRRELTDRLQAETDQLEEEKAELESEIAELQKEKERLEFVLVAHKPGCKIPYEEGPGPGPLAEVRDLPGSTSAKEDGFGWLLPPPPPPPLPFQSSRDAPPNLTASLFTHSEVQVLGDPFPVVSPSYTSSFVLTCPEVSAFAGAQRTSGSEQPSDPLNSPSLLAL
# SR-BI uptake up: activators of SR-BI mediated HDL lipid uptake; CHO ldlA[mSR-BI] cells, DiI-HDL uptake fluorescence, 3 h; 100 = double the neutral-control signal; activation, % at 12.5 µM; actives 0.096% (n = 320,000); AID 504775;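 active means mean replicate activation of at least 60% and every replicate at or above 60%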;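 further: 0% = median plate neutral-control signal and 100% = twice that signal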
#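 material = CHO ldlA[mSR-BI] cells | medium = Ham's F12 with 0.5% BSA, HEPES 25 mM, pH 7.4 | reagent = fluorescent DiI-HDL, 10 µg/mL final | compound dosing = single-point compound dose | incubation = 3 h, 37 °C | measured by = bottom-read fluorescence, 550/595 nm | measure = HDL uptake via cellular fluorescence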
# dFosB act-2: enhances mouse delta FosB homodimer binding to DNA | shares compounds with dFosB act-1 | purified delta FosB, TAMRA-CDK5 oligo fluorescence polarization; normalised: neutral wells 0, positive control 100 | activation, % at 24.9 µM | 2,400 tested, under 10 active;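 active means highest replicate activation at or above 34% and every replicate reaching that threshold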;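 further: higher polarization means more probe DNA bound by delta FosB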
# * marks the source's active call; other numbers are inactive results; ? = inconclusive; · = not tested or not shown. Compounds with a hit are over-represented: about 2.6% of the library has one in this group of screens.
SMILES,PvdQ acylase,SR-BI HDL uptake,rRNA inh HTS,XiGFP reactiv,dFosB act-1,SR-BI uptake up,dFosB act-2
CC(C)c1ccccc1N1CC(C(=O)O)CC1=O (stereo not given),-3,-10,29,·,6,10,·
N#C[C@@H]1[C@H](c2ccc(C3=CCCC3)cc2)[C@H](CO)N1C(=O)c1ccccn1,·,·,6,0,·,·,·
Cc1cc(C)c(OCC(=O)Nc2ccc(NC(=O)c3ccco3)cc2)c([N+](=O)[O-])c1,7,64,·,0,18*,-64,0
Cc1ccccc1OCCOc1cccc(/C=N/NC(=O)Cc2nnc(N)s2)c1,-15,33,·,·,49*,-33,-1
COC(=O)COc1cc(OCC(=O)OC)c2c(-c3ccccc3)cc(=O)oc2c1,-17,-15,0,0,-12,15,·
Cc1ccc(C)c(NC(=O)CCC(=O)NNC(=O)COc2cc(C)ccc2C)c1,-13,19,9,0,36*,-19,-2
COCC(=O)Nc1ccc2c(c1)C(=O)N(C)C[C@H](OC)[C@H](C)CN(C(=O)c1ccccn1)[C@H](C)CO2,·,·,4,0,·,·,·
COc1ccccc1-c1ccc(SCc2ccc(C)cc2)nn1,-1,7,-12,0,-2,-7,·
Nc1nonc1-n1nnc(C(=O)N/N=C/c2cccc(Cl)c2)c1-c1ccc2c(c1)OCO2,-5,37,12,0,72*,-37,1
Nc1nonc1-n1nnc(C(=O)N/N=C/c2ccc(Br)cc2)c1-c1ccc2c(c1)OCO2,-8,20,11,0,21*,-20,4
O=[N+]([O-])c1cccc(-c2cc3cccc[n+]3cc2-c2cccc([N+](=O)[O-])c2)c1,-20,-7,·,0,-7,7,·
O=C1C[C@H](c2ccc(O)cc2)Oc2cc(O[C@@H]3O[C@H](CO)[C@@H](O)[C@H](O)[C@H]3O)cc(O[C@@H]3O[C@H](CO)[C@@H](O)[C@H](O)[C@H]3O)c21,2,-23,15,0,7,23,·
CC(C)CCNC(=O)CCC(=O)NNc1nc2ccccc2c2nc(-c3ccccc3)nn12,19,-12,·,0,56*,12,6
COc1ccc(/C=N/n2c(=O)[nH]c3c([nH]c4ccc(Br)cc43)c2=O)cc1CN1CCOCC1,-9,2,·,·,28*,-2,3
Nc1nc(SCC(=O)NCc2ccc(F)cc2)[nH]c(=O)c1NC(=O)c1ccc(Cl)cc1,-8,-9,·,0,33*,9,5
Cc1ccc(NC(=O)CN2C(=O)N/C(=C/c3ccc4c(c3)OCCO4)C2=O)cc1,3,-16,22,0,48*,16,-6
COc1ccccc1Cc1c(-c2cccc(Cl)c2)nc2c(C)cc(Br)cn12,·,·,-7,0,·,·,·
CC(C)(C)NS(=O)(=O)c1ccc2nc(NC(=O)c3ccc(N4C(=O)CCC4=O)cc3)sc2c1,-14,17,·,0,-1,-17,·
Cc1ccc(Cn2nc(C)c(NC(=O)CSc3n[nH]c(C)c3[N+](=O)[O-])c2C)cc1,-1,53,·,·,30*,-53,0
Cc1nc2c(sc(=S)n2Cc2ccco2)c(=O)n1CC(=O)Nc1ccccc1F,-10,-8,11,0,83*,8,-1
NC(=O)c1ccc(NC(=O)CSC2=Nc3ccccc3C3CC=NN23)cc1 (stereo not given),-21,1,·,·,25*,-1,-2
CC(C)C[C@H]1CN([C@@H](CC(C)C)CN2CCCC2CN2C(=S)NC[C@@H]2Cc2ccc(O)cc2)C(=S)N1CCc1ccccc1 (stereo not given in full),-4,2,0,0,25*,-2,3
Cc1ccsc1/C=N/NC(=O)c1ccc2ccccc2c1,-4,63,0,0,?,-63,·
COc1ccc2nc3cc(Cl)ccc3c(C#N)c2c1,-13,-1,3,2,1,1,·
Cc1[nH]c2ccccc2c1/C=N/NC(=O)c1ccccc1,3,-23,1,0,0,23,·
SMILES,PvdQ acylase,SR-BI HDL uptake,rRNA inh HTS,XiGFP reactiv,dFosB act-1,SR-BI uptake up,dFosB act-2
Cc1ccc(N(C)S(=O)(=O)c2cccc(C(=O)Nc3ccc(N4CCOCC4)cc3)c2)cc1,5,59,-14,0,-11,-59,·
O=c1[nH]c(Cn2nnc(-c3ccccc3)n2)nc2scc(-c3ccccc3)c12,1,11,·,·,34*,-11,0
Cc1nc(NC(=O)CSc2ccc(-c3nc4ccccc4[nH]3)cn2)sc1C,15,22,·,·,47*,-22,2
CCOC(=O)CSc1nc(C)cc(C)n1,-19,-30,·,·,16*,30,0
COc1ccc(CCNC(=O)CCCn2c(=O)c3cccn3c3cccnc32)c(OC)c1OC,-28,44,10,0,-8,-44,·
COc1cc(CNc2cccc3[nH]c(C(F)(F)F)nc23)cc(OC)c1,-6,31,22,0,-14,-31,·
CCOC(=O)C(=O)Nc1ccccc1C(=O)OC,5,-31,10,0,-7,31,·
Cc1ccc(-n2c(SCC(=O)Nc3nccs3)nc3c(c2=O)SCC3)cc1,-15,9,·,·,38*,-9,1
CCCC12CN3CCN(CC(C3)/C1=N\NC(=O)c1ccccc1Cl)C2,-12,-11,22,0,-4,11,·
O=C(COC(=O)c1cc(=O)[nH]c2ccccc12)Nc1nc(-c2ccc(F)cc2)cs1,1,·,6,0,41*,·,2
Cc1ccccc1S(=O)(=O)N1[C@@H](C#N)[C@@H](c2ccc(C#CC3CCCC3)cc2)[C@@H]1CO,·,·,8,0,·,·,·
Cn1c(=O)c2c(nc(CN3CCC(C(N)=O)CC3)n2CCCc2ccccc2)n(C)c1=O,-5,5,·,·,-2,-5,·
Cc1ccc(S(=O)(=O)N(C)c2ccc(OC(=O)CN3C(=O)NC4(CCCC4)C3=O)cc2)cc1C,-6,-17,12,0,25*,17,3
CC1Sc2ccc(C(=O)Nc3ccc(S(=O)(=O)N(C)C)cc3)cc2NC1=O (stereo not given),-14,42,-7,4,-13,-42,·
O=C(Cc1c(Cl)cccc1Cl)NCCc1ccc(Cl)cc1,-13,-5,·,·,20*,5,0
O=C(/C=C/c1ccccc1)COC(=O)c1ccccc1,0,-21,6,0,-4,21,·
